Laboratory results reported in the RNAGym collection of RNA variant scans (doi:10.1038/s41586-018-0170-7).

B1: tRNA (parent)
chain: GUUCCGUUGGCGUAAUGGUAACGCGUCUCCCUCCUAAGGAGAAGACUGCGGGUUCGAGUCCCGUACGGAACG

Variants of: B1
Experiment: yeast fitness, log relative to wild type (ln ratio); higher = fitter; tRNA-Arg(CCU), competitive growth, 37 C, 1 M NaCl
Procedure, shortened: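 Fitness is the natural log of each genotype's generations divided by the wild type's. Generations were derived as OD-scaled log2 output/input frequency from 125 bp paired-end Illumina counts, weighting replicates by inverse variance. Pools of the tRNA-Arg(CCU) variant library, on a HIS3 centromeric plasmid in BY4742 lacking the chromosomal gene, grew ~6.5 generations (~26.5 h) in SC-HIS 1M NaCl at 37 °C after 4 generations in SC-HIS at 30 °C.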

Point of comparison: AGUCCUUUGGCGUAAUGGUAACGCGUCUCCCUCCUAAGGAGAAGACUGCGGGUUCGAGUCCCGUACGGGGUG, “yeast fitness (ln)” value -0.427. Against it:
- AGUCCUUUGGCGUAAUGGUAACGCGUUUCCCUCCUAAGGAGACGACUGCGGGUUCGAGUCCCGUAAGGAUCG — higher, -0.212
- AGUCCUUUGGCGUAAUGGUAACGCGUCUCCCUCCUAAGGAGAAGACUGCGGGUUCGAGUCCCGUACGGGUUG — higher, -0.255
- AGUCCUUUGGCGUAAUGGUAACGCGUUUCCCUCCUAAGGAGACGAUUGCGGGUUCGAGUCCCGUAAGGAUCG — higher, -0.309
- AGUCCUUUGGCGUAAUGGUAACGCGUUUCCCUCCUAAGGAGAAGACUGCGGGUUCGAGUCCCGUACGGGUUG — higher, -0.404
- AGUCCUUUGGCGUAAUGGUAACGCGUUUCCCUCCUAAGGAGACGACUGCGGGUUCGAGUCCCGUAUGGAAUG — lower, -0.518
- AGUCCUUUGGCGUAAUGGUAACGCGUCUCCCUCCUAAGGAGACGACUGCGGGUUCGAGUCCCGUACGGAAUG — higher, -0.307
- AGUCCUUUGGCGUAAUGGUAACGCGUUUCCCUCCUAAGGAGACGACUGCGGGUUCGAGUCCCGUAUGGAUUG — lower, -0.429
- AGUCCUUUGGCGUAAUGGUAACGCGUUUCCCUCCUAAGGAGACGAUUGCGGGUUCGAGUCCCGUAUGGAACG — lower, -0.434
- AGUCCUUUGGCGUAAUGGUAACGCGUUUCCCUCCUAAGGAGACGAUUGCGGGUUCGAGUCCCGUAAGGAACG — higher, -0.25
- AGUCCUUUGGCGUAAUGGUAACGCGUUUCCCUCCUAAGGAGACGACUGCGGGUUCGAGUCCCGUACGGAUCG — higher, -0.338
- AGUCCUUUGGCGUAAUGGUAACGCGUUUCCCUCCUAAGGAGACGACUGCGGGUUCGAGUCCCGUACGGAGCG — higher, -0.419
- AGUCCUUUGGCGUAAUGGUAACGCGUUUCCCUCCUAAGGAGACGAUUGCGGGUUCGAGUCCCGUACGGGGCG — higher, -0.192
- AGUCCUUUGGCGUAAUGGUAACGCGUUUCCCUCCUAAGGAGACGAUUGCGGGUUCGAGUCCCGUACGGGUCG — lower, -0.463
- AGUCCUUUGGCGUAAUGGUAACGCGUUUCCCUCCUAAGGAGACGAUUGCGGGUUCGAGUCCCGUACGGGAUG — higher, -0.39
- AGUCCUUUGGCGUAAUGGUAACGCGUUUCCCUCCUAAGGAGACGACUGCGGGUUCGAGUCCCGUAUGGGGCG — higher, -0.337
- AGUCCUUUGGCGUAAUGGUAACGCGUUUCCCUCCUAAGGAGACGACUGCGGGUUCGAGUCCCGUAUGGGUCG — lower, -0.611
- AGUCCUUUGGCGUAAUGGUAACGCGUUUCCCUCCUAAGGAGACGAUUGCGGGUUCGAGUCCCGUACGGAGUG — higher, -0.426
- AGUCCUUUGGCGUAAUGGUAACGCGUCUCCCUCCUAAGGAGAAGACUGCGGGUUCGAGUCCCGUACGGGAUG — higher, -0.224
- AGUCCUUUGGCGUAAUGGUAACGCGUUUCCCUCCUAAGGAGACGACUGCGGGUUCGAGUCCCGUAUGGAGUG — higher, -0.346
- AGUCCUUUGGCGUAAUGGUAACGCGUUUCCCUCCUAAGGAGACGAUUGCGGGUUCGAGUCCCGUAAGGAAUG — higher, -0.41
- AGUCCUUUGGCGUAAUGGUAACGCGUUUCCCUCCUAAGGAGAAGACUGCGGGUUCGAGUCCCGUACGGAGCG — higher, -0.274
- AGUCCUUUGGCGUAAUGGUAACGCGUUUCCCUCCUAAGGAGAAGACUGCGGGUUCGAGUCCCGUACGGAUCG — higher, -0.265
- AGUCCUUUGGCGUAAUGGUAACGCGUUUCCCUCCUAAGGAGAAGACUGCGGGUUCGAGUCCCGUACGGGAUG — higher, -0.274
- AGUCCUUUGGCGUAAUGGUAACGCGUUUCCCUCCUAAGGAGACGACUGCGGGUUCGAGUCCCGUAUGGGGUG — lower, -0.491
- AGUCCUUUGGCGUAAUGGUAACGCGUCUCCCUCCUAAGGAGAAGACUGCGGGUUCGAGUCCCGUACGGAUCG — higher, -0.166
- AGUCCUUUGGCGUAAUGGUAACGCGUCUCCCUCCUAAGGAGAAGACUGCGGGUUCGAGUCCCGUACGGAGCG — higher, -0.235
- AGUCCUUUGGCGUAAUGGUAACGCGUUUCCCUCCUAAGGAGACGACUGCGGGUUCGAGUCCCGUACGGGGCG — higher, -0.326
- AGUCCUUUGGCGUAAUGGUAACGCGUUUCCCUCCUAAGGAGACGACUGCGGGUUCGAGUCCCGUACGGGUCG — lower, -0.454
- AGUCCUUUGGCGUAAUGGUAACGCGUUUCCCUCCUAAGGAGACGACUGCGGGUUCGAGUCCCGUACGGAGUG — lower, -0.588
- AGUCCUUUGGCGUAAUGGUAACGCGUUUCCCUCCUAAGGAGACGACUGCGGGUUCGAGUCCCGUACGGGUUG — lower, -0.494
- AGUCCUUUGGCGUAAUGGUAACGCGUUUCCCUCCUAAGGAGACGAUUGCGGGUUCGAGUCCCGUAAGGAGUG — higher, -0.369
- AGUCCUUUGGCGUAAUGGUAACGCGUUUCCCUCCUAAGGAGAAGACUGCGGGUUCGAGUCCCGUACGGAACG — higher, -0.148
- AGUCCUUUGGCGUAAUGGUAACGCGUUUCCCUCCUAAGGAGACGAUUGCGGGUUCGAGUCCCGUACGGGGUG — lower, -0.446
- AGUCCUUUGGCGUAAUGGUAACGCGUUUCCCUCCUAAGGAGACGAUUGCGGGUUCGAGUCCCGUAUGGGGUG — lower, -0.475
- AGUCCUUUGGCGUAAUGGUAACGCGUUUCCCUCCUAAGGAGACGACUGCGGGUUCGAGUCCCGUACGGAAUG — higher, -0.329
- AGUCCUUUGGCGUAAUGGUAACGCGUUUCCCUCCUAAGGAGAAGACUGCGGGUUCGAGUCCCGUACGGGUCG — higher, -0.362
- AGUCCUUUGGCGUAAUGGUAACGCGUUUCCCUCCUAAGGAGAAGACUGCGGGUUCGAGUCCCGUACGGGGCG — higher, -0.376
- AGUCCUUUGGCGUAAUGGUAACGCGUCUCCCUCCUAAGGAGAAGACUGCGGGUUCGAGUCCCGUACGGAGUG — higher, -0.256
- AGUCCUUUGGCGUAAUGGUAACGCGUUUCCCUCCUAAGGAGACGACUGCGGGUUCGAGUCCCGUACGGGGUG — lower, -0.449
- AGUCCUUUGGCGUAAUGGUAACGCGUCUCCCUCCUAAGGAGAAGACUGCGGGUUCGAGUCCCGUACGGAUUG — higher, -0.22
- AGUCCUUUGGCGUAAUGGUAACGCGUUUCCCUCCUAAGGAGAAGACUGCGGGUUCGAGUCCCGUACGGAUUG — higher, -0.305
- AGUCCUUUGGCGUAAUGGUAACGCGUUUCCCUCCUAAGGAGACGACUGCGGGUUCGAGUCCCGUACGGAACG — higher, -0.3
- AGUCCUUUGGCGUAAUGGUAACGCGUUUCCCUCCUAAGGAGACGAUUGCGGGUUCGAGUCCCGUACGGAACG — higher, -0.363
- AGUCCUUUGGCGUAAUGGUAACGCGUUUCCCUCCUAAGGAGACGACUGCGGGUUCGAGUCCCGUACGGGAUG — lower, -0.479
- AGUCCUUUGGCGUAAUGGUAACGCGUUUCCCUCCUAAGGAGAAGACUGCGGGUUCGAGUCCCGUACGGGGUG — lower, -0.448
- AGUCCUUUGGCGUAAUGGUAACGCGUCUCCCUCCUAAGGAGAAGACUGCGGGUUCGAGUCCCGUACGGGUCG — higher, -0.278
- AGUCCUUUGGCGUAAUGGUAACGCGUCUCCCUCCUAAGGAGAAGACUGCGGGUUCGAGUCCCGUACGGGGCG — higher, -0.183
- AGUCCUUUGGCGUAAUGGUAACGCGUUUCCCUCCUAAGGAGACGAUUGCGGGUUCGAGUCCCGUAUGGGUCG — lower, -0.451
- AGUCCUUUGGCGUAAUGGUAACGCGUUUCCCUCCUAAGGAGACGAUUGCGGGUUCGAGUCCCGUAUGGGGCG — lower, -0.476
- AGUCCUUUGGCGUAAUGGUAACGCGUUUCCCUCCUAAGGAGACGAUUGCGGGUUCGAGUCCCGUAUGGAAUG — lower, -0.526
- AGUCCUUUGGCGUAAUGGUAACGCGUUUCCCUCCUAAGGAGACGAUUGCGGGUUCGAGUCCCGUAAGGGGUG — higher, -0.337
- AGUCCUUUGGCGUAAUGGUAACGCGUUUCCCUCCUAAGGAGACGAUUGCGGGUUCGAGUCCCGUAUGGGAUG — higher, -0.4
- AGUCCUUUGGCGUAAUGGUAACGCGUUUCCCUCCUAAGGAGACGAUUGCGGGUUCGAGUCCCGUAUGGGUUG — lower, -0.434
- AGUCCUUUGGCGUAAUGGUAACGCGUUUCCCUCCUAAGGAGACGACUGCGGGUUCGAGUCCCGUAUGGGAUG — lower, -0.764
- AGUCCUUUGGCGUAAUGGUAACGCGUUUCCCUCCUAAGGAGACGAUUGCGGGUUCGAGUCCCGUACGGAUUG — higher, -0.339
- AGUCCUUUGGCGUAAUGGUAACGCGUUUCCCUCCUAAGGAGACGAUUGCGGGUUCGAGUCCCGUACGGAAUG — higher, -0.277
- AGUCCUUUGGCGUAAUGGUAACGCGUUUCCCUCCUAAGGAGACGAUUGCGGGUUCGAGUCCCGUAUGGAUUG — lower, -0.647
- AGUCCUUUGGCGUAAUGGUAACGCGUUUCCCUCCUAAGGAGACGACUGCGGGUUCGAGUCCCGUAAGGGGUG — lower, -0.461
- AGUCCUUUGGCGUAAUGGUAACGCGUUUCCCUCCUAAGGAGACGAUUGCGGGUUCGAGUCCCGUACGGGUUG — higher, -0.41
- AGUCCUUUGGCGUAAUGGUAACGCGUUUCCCUCCUAAGGAGACGAUUGCGGGUUCGAGUCCCGUACGGAGCG — higher, -0.387
- AGUCCUUUGGCGUAAUGGUAACGCGUUUCCCUCCUAAGGAGACGAUUGCGGGUUCGAGUCCCGUACGGAUCG — higher, -0.341
- AGUCCUUUGGCGUAAUGGUAACGCGUUUCCCUCCUAAGGAGACGAUUGCGGGUUCGAGUCCCGUAAGGAUUG — lower, -0.626
- AGUCCUUUGGCGUAAUGGUAACGCGUCUCCCUCCUAAGGAGACGACUGCGGGUUCGAGUCCCGUAUGGAUUG — higher, -0.237
- AGUCCUUUGGCGUAAUGGUAACGCGUUUCCCUCCUAAGGAGACGAUUGCGGGUUCGAGUCCCGUAAGGGUUG — lower, -0.431
- AGUCCUUUGGCGUAAUGGUAACGCGUUUCCCUCCUAAGGAGACGACUGCGGGUUCGAGUCCCGUACGGAUUG — higher, -0.415
- AGUCCUUUGGCGUAAUGGUAACGCGUUUCCCUCCUAAGGAGACGACUGCGGGUUCGAGUCCCGUAAGGAUUG — lower, -0.433
- AGUCCUUUGGCGUAAUGGUAACGCGUUUCCCUCCUAAGGAGACGAUUGCGGGUUCGAGUCCCGUAUGGAGUG — lower, -0.466
- AGUCCUUUGGCGUAAUGGUAACGCGUUUCCCUCCUAAGGAGACGAUUGCGGGUUCGAGUCCCGUAUGGAGCG — lower, -0.564
- AGUCCUUUGGCGUAAUGGUAACGCGUUUCCCUCCUAAGGAGACGAUUGCGGGUUCGAGUCCCGUAUGGAUCG — higher, -0.383
- AGUCCUUUGGCGUAAUGGUAACGCGUUUCCCUCCUAAGGAGACGACUGCGGGUUCGAGUCCCGUAUGGGUUG — lower, -0.54
- AGUCCUUUGGCGUAAUGGUAACGCGUUUCCCUCCUAAGGAGACGACUGCGGGUUCGAGUCCCGUAAGGAACG — higher, -0.171
- AGUCCUUUGGCGUAAUGGUAACGCGUUUCCCUCCUAAGGAGACGACUGCGGGUUCGAGUCCCGUAUGGAGCG — higher, -0.4
- AGUCCUUUGGCGUAAUGGUAACGCGUUUCCCUCCUAAGGAGACGACUGCGGGUUCGAGUCCCGUAUGGAUCG — lower, -0.47
- AGUCCUUUGGCGUAAUGGUAACGCGUUUCCCUCCUAAGGAGAAGACUGCGGGUUCGAGUCCCGUACGGAGUG — higher, -0.326
